Source: ChEMBL document CHEMBL3576819, “Design, synthesis, biological evaluation and molecular docking studies of phenylpropanoid derivatives as potent anti-hepatitis B virus agents” (Eur J Med Chem, 2015)

What was measured:
Hepatitis B virus [1] = assay: Antiviral activity against Hepatitis B virus infected in human HepG2.2.15 cells assessed as cell survival at 300 uM after 9 days (reference value: 100%); type: functional; settings: HepG2 2.2.15, 216 h
In short: (§1)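 HepG2.2.15 cells (MEM, 10% FBS, 380 µg/ml G418, 37 °C, 5% CO2) seeded at 1×10^5 cells/ml, cultured 24 h, then exposed to various drug concentrations; drug-containing medium renewed every 3 d. OD read at 450 nm after 9 days; percent cell death calculated; CC50 = concentration killing 50% of cells. Means of at least two experiments.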

[2] = Cytotoxicity against human HepG2.2.15 cells assessed as cell death after 9 days by MTT assay; type: cell-based, HepG2 2.2.15; in short: as §1
Hepatitis B virus [3] = assay: Antiviral activity against Hepatitis B virus infected in human HepG2.2.15 cells assessed as inhibition of HBeAg secretion at 75 uM after 3 days by ELISA; type: functional; settings: HepG2 2.2.15, 72 h
In short: (§2)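 HepG2.2.15 cells (MEM, 10% FBS, 380 µg/ml G418) seeded at 1×10^5 cells/ml, held 24 h at 37 °C, then treated with various drug concentrations; medium with drug renewed every 3 d for up to 9 d. Culture medium sampled on days 3, 6 and 9, stored at -20 °C, and assayed for secreted antigen. Lamivudine as positive control; IC50 = 50% inhibition of secretion; means of at least two experiments.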

Hepatitis B virus [4] = assay: Antiviral activity against Hepatitis B virus infected in human HepG2.2.15 cells assessed as inhibition of HBV DNA copies per uL at 75 uM after 6 days by real-time fluorescence quantitative PCR analysis; type: functional; settings: HepG2 2.2.15, 144 h
Hepatitis B virus [5] = assay: Antiviral activity against Hepatitis B virus infected in human HepG2.2.15 cells assessed as inhibition of HBeAg secretion at 75 uM after 6 days by ELISA; type: functional; settings: HepG2 2.2.15, 144 h; in short: as §2
Hepatitis B virus [6] = assay: Antiviral activity against Hepatitis B virus infected in human HepG2.2.15 cells assessed as inhibition of HBsAg secretion at 150 uM after 3 days by ELISA; type: functional; settings: HepG2 2.2.15, 72 h; in short: as §2
Hepatitis B virus [7] = assay: Antiviral activity against Hepatitis B virus infected in human HepG2.2.15 cells assessed as cell survival at 150 uM after 9 days (reference value: 100%); type: functional; settings: HepG2 2.2.15, 216 h; in short: as §1
Hepatitis B virus [8] = assay: Antiviral activity against Hepatitis B virus infected in human HepG2.2.15 cells assessed as inhibition of HBsAg secretion at 75 uM after 6 days by ELISA; type: functional; settings: HepG2 2.2.15, 144 h; in short: as §2
Hepatitis B virus [9] = assay: Antiviral activity against Hepatitis B virus infected in human HepG2.2.15 cells assessed as inhibition of HBV DNA copies per uL at 300 uM after 3 days by real-time fluorescence quantitative PCR analysis; type: functional; settings: HepG2 2.2.15, 72 h
Hepatitis B virus [10] = assay: Antiviral activity against Hepatitis B virus infected in human HepG2.2.15 cells assessed as inhibition of HBV DNA copies per uL at 37.5 uM after 3 days by real-time fluorescence quantitative PCR analysis; type: functional; settings: HepG2 2.2.15, 72 h
Hepatitis B virus [11] = assay: Antiviral activity against Hepatitis B virus infected in human HepG2.2.15 cells assessed as inhibition of HBeAg secretion at 150 uM after 6 days by ELISA; type: functional; settings: HepG2 2.2.15, 144 h; in short: as §2
Hepatitis B virus [12] = assay: Antiviral activity against Hepatitis B virus infected in human HepG2.2.15 cells assessed as inhibition of HBsAg secretion at 37.5 uM after 3 days by ELISA; type: functional; settings: HepG2 2.2.15, 72 h; in short: as §2
[13] = Selectivity index, ratio of CC50 for human HepG2.2.15 cells to IC50 for Hepatitis B virus infected in human HepG2.2.15 cells assessed as inhibition of HBeAg secretion; type: functional
In short: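 Selectivity index computed as CC50/IC50, with CC50 from cell death of HepG2.2.15 cells after 9 days of treatment (OD 450 nm) and IC50 from 50% inhibition of HBeAg or HBsAg secretion in the same cells; medium with drug renewed every 3 d.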

Hepatitis B virus [14] = assay: Antiviral activity against Hepatitis B virus infected in human HepG2.2.15 cells assessed as inhibition of HBeAg secretion at 150 uM after 9 days by ELISA; type: functional; settings: HepG2 2.2.15, 216 h; in short: as §2
Hepatitis B virus [15] = assay: Antiviral activity against Hepatitis B virus infected in human HepG2.2.15 cells assessed as inhibition of HBsAg secretion at 150 uM after 9 days by ELISA; type: functional; settings: HepG2 2.2.15, 216 h; in short: as §2
Hepatitis B virus [16] = assay: Antiviral activity against Hepatitis B virus infected in human HepG2.2.15 cells assessed as inhibition of HBeAg secretion at 37.5 uM after 9 days by ELISA; type: functional; settings: HepG2 2.2.15, 216 h; in short: as §2
Hepatitis B virus [17] = assay: Antiviral activity against Hepatitis B virus infected in human HepG2.2.15 cells assessed as inhibition of HBV DNA copies per uL at 300 uM after 9 days by real-time fluorescence quantitative PCR analysis; type: functional; settings: HepG2 2.2.15, 216 h
Hepatitis B virus [18] = assay: Antiviral activity against Hepatitis B virus infected in human HepG2.2.15 cells assessed as inhibition of HBsAg secretion at 300 uM after 3 days by ELISA; type: functional; settings: HepG2 2.2.15, 72 h; in short: as §2
Hepatitis B virus [19] = assay: Antiviral activity against Hepatitis B virus infected in human HepG2.2.15 cells assessed as inhibition of HBsAg secretion at 150 uM after 6 days by ELISA; type: functional; settings: HepG2 2.2.15, 144 h; in short: as §2
Hepatitis B virus [20] = assay: Antiviral activity against Hepatitis B virus infected in human HepG2.2.15 cells assessed as inhibition of HBV DNA copies per uL at 75 uM after 3 days by real-time fluorescence quantitative PCR analysis; type: functional; settings: HepG2 2.2.15, 72 h
[21] = Selectivity index, ratio of CC50 for human HepG2.2.15 cells to IC50 for Hepatitis B virus infected in human HepG2.2.15 cells assessed as inhibition of HBV DNA replication; type: functional
Hepatitis B virus [22] = assay: Antiviral activity against Hepatitis B virus infected in human HepG2.2.15 cells assessed as inhibition of HBV DNA copies per uL at 37.5 uM after 6 days by real-time fluorescence quantitative PCR analysis; type: functional; settings: HepG2 2.2.15, 144 h
Hepatitis B virus [23] = assay: Antiviral activity against Hepatitis B virus infected in human HepG2.2.15 cells assessed as inhibition of HBV DNA copies per uL at 150 uM after 3 days by real-time fluorescence quantitative PCR analysis; type: functional; settings: HepG2 2.2.15, 72 h
Hepatitis B virus [24] = assay: Antiviral activity against Hepatitis B virus infected in human HepG2.2.15 cells assessed as inhibition of HBsAg secretion at 300 uM after 6 days by ELISA; type: functional; settings: HepG2 2.2.15, 144 h; in short: as §2
Hepatitis B virus [25] = assay: Antiviral activity against Hepatitis B virus infected in human HepG2.2.15 cells assessed as inhibition of HBV DNA replication by real-time fluorescence quantitative PCR analysis; type: functional, organism-based; settings: HepG2 2.2.15
Hepatitis B virus [26] = assay: Antiviral activity against Hepatitis B virus infected in human HepG2.2.15 cells assessed as inhibition of HBV DNA copies per uL at 75 uM after 9 days by real-time fluorescence quantitative PCR analysis; type: functional; settings: HepG2 2.2.15, 216 h
Hepatitis B virus [27] = assay: Antiviral activity against Hepatitis B virus infected in human HepG2.2.15 cells assessed as inhibition of HBsAg secretion at 75 uM after 3 days by ELISA; type: functional; settings: HepG2 2.2.15, 72 h; in short: as §2
Hepatitis B virus [28] = assay: Antiviral activity against Hepatitis B virus infected in human HepG2.2.15 cells assessed as inhibition of HBsAg secretion at 75 uM after 9 days by ELISA; type: functional; settings: HepG2 2.2.15, 216 h; in short: as §2
Hepatitis B virus [29] = assay: Antiviral activity against Hepatitis B virus infected in human HepG2.2.15 cells assessed as inhibition of HBeAg secretion at 300 uM after 3 days by ELISA; type: functional; settings: HepG2 2.2.15, 72 h; in short: as §2

| Structure (SMILES) | viability at 300 µM (Hepatitis B virus [1]) [%] | CC50 at 216 h [2] [µM] | inhibition at 75 µM (Hepatitis B virus [3]) [%] | inhibition at 75 µM (Hepatitis B virus [4]) [%] | inhibition at 75 µM (Hepatitis B virus [5]) [%] | inhibition at 150 µM (Hepatitis B virus [6]) [%] | viability at 150 µM (Hepatitis B virus [7]) [%] | inhibition at 75 µM (Hepatitis B virus [8]) [%] | inhibition at 300 µM (Hepatitis B virus [9]) [%] | inhibition at 37.5 µM (Hepatitis B virus [10]) [%] | inhibition at 150 µM (Hepatitis B virus [11]) [%] | inhibition at 37.5 µM (Hepatitis B virus [12]) [%] | Ratio CC50/IC50 [13] | inhibition at 150 µM (Hepatitis B virus [14]) [%] | inhibition at 150 µM (Hepatitis B virus [15]) [%] | inhibition at 37.5 µM (Hepatitis B virus [16]) [%] | inhibition at 300 µM (Hepatitis B virus [17]) [%] | inhibition at 300 µM (Hepatitis B virus [18]) [%] | inhibition at 150 µM (Hepatitis B virus [19]) [%] | inhibition at 75 µM (Hepatitis B virus [20]) [%] | other results |
| --- | --- | --- | --- | --- | --- | --- | --- | --- | --- | --- | --- | --- | --- | --- | --- | --- | --- | --- | --- | --- | --- |
| O=C(/C=C/c1ccc2c(c1)OCO2)O/N=C/c1ccccn1 | 35.1 | 253 | 47.5 | 47.6 | 74.8 | 63.8 | 53.8 | 67.3 | 62.8 | 30.4 | 77.6 | 36.4 | 40.82 | 95.9 | 86.9 | 82.5 | 85.8 | 75.8 | 80.5 | 36.9 | Ratio CC50/IC50 [21]: 10.8; inhibition at 37.5 µM (Hepatitis B virus [22]): 38.1%; inhibition at 150 µM (Hepatitis B virus [23]): 45.8%; inhibition at 300 µM (Hepatitis B virus [24]): 88.7%; IC50 (Hepatitis B virus [25]): 23.4 µM; inhibition at 75 µM (Hepatitis B virus [26]): 68.7%; inhibition at 75 µM (Hepatitis B virus [27]): 58%; inhibition at 75 µM (Hepatitis B virus [28]): 78.4%; inhibition at 300 µM (Hepatitis B virus [29]): 63.5% |
| COc1cc(/C=C/C(=O)O/N=C/c2ccccn2)cc2c1OCO2 | 67.2 | 645 | 27.3 | 39.2 | 42.3 | 41.2 | 82.8 | 43.9 | 41.1 | 21.6 | 63.5 | 17.2 | 8.85 | 65.3 | 70 | 30 | 67.5 | 58.5 | 59.6 | 28.6 | Ratio CC50/IC50 [21]: 6.78; inhibition at 37.5 µM (Hepatitis B virus [22]): 26.9%; inhibition at 150 µM (Hepatitis B virus [23]): 34.9%; inhibition at 300 µM (Hepatitis B virus [24]): 76.6%; IC50 (Hepatitis B virus [25]): 95 µM; inhibition at 75 µM (Hepatitis B virus [26]): 47.3%; inhibition at 75 µM (Hepatitis B virus [27]): 27.2%; inhibition at 75 µM (Hepatitis B virus [28]): 65.8%; inhibition at 300 µM (Hepatitis B virus [29]): 54.2% |
| COc1cc(/C=C/C(=O)O/N=C/c2ccco2)cc2c1OCO2 | 89.3 | 820 | 32.1 | 39.4 | 37.8 | 56.3 | 91.5 | 40.1 | 46.5 | 19.8 | 55.5 | 22.3 | 10.89 | 65.2 | 67.3 | 31 | 61.5 | 66.2 | 58.5 | 29.4 | Ratio CC50/IC50 [21]: 5.87; inhibition at 37.5 µM (Hepatitis B virus [22]): 27.6%; inhibition at 150 µM (Hepatitis B virus [23]): 40.7%; inhibition at 300 µM (Hepatitis B virus [24]): 70.7%; IC50 (Hepatitis B virus [25]): 140 µM; inhibition at 75 µM (Hepatitis B virus [26]): 39.6%; inhibition at 75 µM (Hepatitis B virus [27]): 38.8%; inhibition at 75 µM (Hepatitis B virus [28]): 57.7%; inhibition at 300 µM (Hepatitis B virus [29]): 59.8% |
| Nc1ccn([C@@H]2CS[C@H](CO)O2)c(=O)n1 [LAMIVUDINE] | 75.2 | 568 | 15.1 | 58.9 | 22.1 | 28.6 | 82.4 | 24.1 | 59.5 | 40 | 31.1 | 11.6 | 2.13 | 45.4 | 55.9 | 18.4 | 86.4 | 37.3 | 30.7 | 46 | Ratio CC50/IC50 [21]: 82.84; inhibition at 37.5 µM (Hepatitis B virus [22]): 38.6%; inhibition at 150 µM (Hepatitis B virus [23]): 46.6%; inhibition at 300 µM (Hepatitis B virus [24]): 43.6%; IC50 (Hepatitis B virus [25]): 6.86 µM; inhibition at 75 µM (Hepatitis B virus [26]): 76.7%; inhibition at 75 µM (Hepatitis B virus [27]): 22%; inhibition at 75 µM (Hepatitis B virus [28]): 33.1%; inhibition at 300 µM (Hepatitis B virus [29]): 30.9% |
